EBNA-1 inhibitor – blocks EBNA-1 binding to DNA | inhibition, % at 14.8 µM | EBNA-1 DNA binding, fluorescence polarization | hit rate 0.34% among 300,000; in the data active = inhibition above about 28%
proCasp7 act – activates human procaspase-7, counter-screen for procaspase-3 activators. hit rate 0.093% among 330,000. P55210. recombinant procaspase-7, Ac-DEVD-pNA absorbance 405 nm; D23A/D198A/D206A triple mutant, cannot self-cleave; scale: DMSO 0, 5 µM enzyme 100. activation, % at 8.5 µM;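 active = percent activation above the screen-wide mean plus 3 SD, cut at about 25% in these data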
Target sequence (P55210 whole entry D23A/D198A/D206A): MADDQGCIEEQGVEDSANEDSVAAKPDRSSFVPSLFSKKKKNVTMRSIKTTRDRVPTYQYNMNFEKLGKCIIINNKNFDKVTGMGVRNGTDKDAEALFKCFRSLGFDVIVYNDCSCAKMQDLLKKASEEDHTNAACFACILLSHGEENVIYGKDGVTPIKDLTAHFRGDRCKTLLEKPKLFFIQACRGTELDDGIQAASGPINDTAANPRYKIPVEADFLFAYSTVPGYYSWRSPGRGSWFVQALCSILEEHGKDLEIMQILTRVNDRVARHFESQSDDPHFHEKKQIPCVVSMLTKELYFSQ
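Replicates: singlicate. Assay system: Procaspase-7 triple mutant (PC-7 D3A). Signal: 405 nm absorbance of p-nitroaniline. Times: 1 h preincubation, 2 h reaction. Buffer or medium: Zinc-free HEPES pH 7.4 with 300 mM NaCl, 0.01% Triton X-100. Also added: DEVD-pNA substrate. Benchmarks: DMSO wells as 0%, DMSO with 5 µM added PC-7 as 100%.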
ZTA DNA inh – counter-screen for EBNA-1 inhibitors: inhibitors of Epstein-Barr virus ZTA. inhibition, % at 11 µM. ZTA-DNA binding, fluorescence polarization. hit rate 0.15% among 320,000; in the data active = inhibition above about 33%
Apaf1 inhib – human Apaf-1 inhibition | reconstituted apoptosome caspase-3 activity, DEVD-Rh110 fluorescence | AID 489030 | inhibition, % at 20 µM | hit rate 0.71% among 330,000 | O14727; active = inhibition of at least 40% at 20 µM
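Material: reconstituted apoptosome with Apaf-1, cytochrome c, caspase-9, procaspase-3, dATP / Buffer or medium: pH 7.5 Hepes buffer with CHAPS, BSA, DTT / Also added: cytochrome c with DEVD-Rh110 / Schedule: compound with Apaf-1, dATP, procaspase-3 30 min, then 50 min reaction, room temperature / Technique: rhodamine 110 fluorescence at Ex 480/Em 540 nm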
GSTO1 inh – counter-screen for RBBP9 inhibitors: inhibitors of human GSTO1; recombinant GSTO1, activity-based probe fluorescence polarization; inhibition, % at 5.96 µM; hit rate 1.1% among 300,000;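 active = inhibition above the campaign mean inhibition plus 3 SD, cut at about 35% in these data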
procasp3 activ – procaspase-3 (human) activation. recombinant procaspase-3 D3A, Ac-DEVD-pNA absorbance 405 nm. activation, % at 8.5 µM. hit rate 0.11% among 330,000. AID 463141;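 active = activation above the mean of all tested compounds plus 3 SD, cut at about 21% in these data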
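material = Procaspase-3 D3A mutant | probe or stimulus = Ac-DEVD-pNA | compound = single dose, 8.5 µM nominal compound, 0.8% DMSO | timing = 1 h preincubation, 2 h reaction | measured by = 405 nm absorbance of p-nitroaniline, reads at 0 and 120 min | benchmarks = DMSO-only low control, 5 µM PC-3 D3A high control | repeats = singlicate, each compound tested once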
A number is an active result. A selection: hits, their analogues and other compounds. The true share with any hit is near 1.8%.

How did Nc1c(C(=O)NCc2ccco2)c2nc3ccccc3nc2n1CCN1CCOCC1 do in these assays?
EBNA-1 inhibitor: inactive; proCasp7 act: inactive; ZTA DNA inh: inactive; Apaf1 inhib: 44; GSTO1 inh: inactive; procasp3 activ: inactive

Results for COc1ccc(CCNC(=O)c2c(N)n(CCN3CCOCC3)c3nc4ccccc4nc23)cc1OC ?
EBNA-1 inhibitor: inactive; proCasp7 act: inactive; ZTA DNA inh: inactive; Apaf1 inhib: inactive; GSTO1 inh: inactive; procasp3 activ: inactive

Results for CN1C(=O)/C(=C/c2cccn2-c2ccc3ccccc3c2)C(=O)NC1=S ?
EBNA-1 inhibitor: inactive; proCasp7 act: inactive; ZTA DNA inh: inactive; Apaf1 inhib: inactive; GSTO1 inh: 55; procasp3 activ: inactive

How did Oc1ccc(/C=N/NP(=S)(c2ccccc2)c2ccccc2)c(O)c1O do in these assays?
EBNA-1 inhibitor: inactive; proCasp7 act: inactive; ZTA DNA inh: inactive; Apaf1 inhib: inactive; GSTO1 inh: 37; procasp3 activ: inactive

How did O=C1NC(=S)NC(=O)C1=Cc1ccc2c(c1)CCN2CCCCl do in these assays?
EBNA-1 inhibitor: inactive; proCasp7 act: inactive; ZTA DNA inh: inactive; Apaf1 inhib: inactive; GSTO1 inh: 51; procasp3 activ: inactive

Results for CCC(=NCC1CCCO1)c1c(O)n(-c2ccc(OC)cc2)c(=O)[nH]c1=O (stereo not drawn) ?
EBNA-1 inhibitor: inactive; proCasp7 act: inactive; ZTA DNA inh: inactive; Apaf1 inhib: inactive; GSTO1 inh: inactive; procasp3 activ: inactive

What do the screens show for `CCCCCn1c(N)c(C(=O)NCCN2CCOCC2)c2nc3ccccc3nc21`?
EBNA-1 inhibitor: inactive; proCasp7 act: inactive; ZTA DNA inh: inactive; Apaf1 inhib: inactive; GSTO1 inh: inactive; procasp3 activ: inactive

What do the screens show for `NC(Cc1cc(O)c(O)cc1O)C(=O)O` (stereo not drawn)?
EBNA-1 inhibitor: 90; proCasp7 act: inactive; ZTA DNA inh: 49; Apaf1 inhib: 84; GSTO1 inh: 72; procasp3 activ: inactive

Results for CC(=O)[C@@]1(O)CCC2C3CC=C4C[C@@H](O)CC[C@]4(C)C3CC[C@@]21C (stereo partly drawn) ?
proCasp7 act: inactive; Apaf1 inhib: inactive; procasp3 activ: inactive

What do the screens show for `CCCCCCn1c(N)c(C(=O)NCCN2CCOCC2)c2nc3ccccc3nc21`?
EBNA-1 inhibitor: inactive; proCasp7 act: inactive; ZTA DNA inh: inactive; Apaf1 inhib: 52; GSTO1 inh: inactive; procasp3 activ: inactive

What do the screens show for `Cc1ccccc1N1C(=O)NC(=O)/C(=C\c2ccc3c(c2)CCCN3Cc2ccccc2)C1=O`?
EBNA-1 inhibitor: inactive; proCasp7 act: inactive; ZTA DNA inh: inactive; Apaf1 inhib: inactive; GSTO1 inh: inactive; procasp3 activ: inactive

What do the screens show for `N[C@@H](CCl)C(=O)O`?
EBNA-1 inhibitor: inactive; proCasp7 act: inactive; ZTA DNA inh: inactive; Apaf1 inhib: inactive; GSTO1 inh: inactive; procasp3 activ: inactive

What do the screens show for `CCC1C=CC=CC[C@H](C)[C@@H](O)[C@](C)(O)C(=O)[C@@H](C)[C@H](O)[C@@H](C)C(=O)[C@H](C)[C@@H](O)[C@H](C)C=CC(=O)OC2[C@@H](C)C(CC1)OC1(CC[C@@H](C)C(C[C@H](C)O)O1)[C@@H]2C` (stereo partly drawn)?
EBNA-1 inhibitor: inactive; proCasp7 act: inactive; ZTA DNA inh: inactive; Apaf1 inhib: inactive; GSTO1 inh: inactive; procasp3 activ: inactive

How did COC(=O)C1=C(c2cc3ccccc3s2)C[C@@H]2CC[C@H]1N2C(=O)NCc1ccco1 do in these assays?
EBNA-1 inhibitor: inactive; proCasp7 act: inactive; ZTA DNA inh: inactive; Apaf1 inhib: inactive; GSTO1 inh: inactive; procasp3 activ: inactive

How did COC(=O)C1=C(c2cccc(NC(C)=O)c2)C[C@@H]2CC[C@H]1N2C do in these assays?
proCasp7 act: inactive; ZTA DNA inh: inactive; Apaf1 inhib: inactive; procasp3 activ: inactive

What do the screens show for `C=CCn1c(O)c(C(C)=Nc2ccc(N(C)C)cc2)c(=O)[nH]c1=O`?
EBNA-1 inhibitor: 58; proCasp7 act: inactive; ZTA DNA inh: 150; Apaf1 inhib: inactive; GSTO1 inh: inactive; procasp3 activ: inactive

Results for FC(F)=C(F)CCSc1ncn[nH]1 ?
EBNA-1 inhibitor: inactive; proCasp7 act: inactive; ZTA DNA inh: inactive; Apaf1 inhib: inactive; GSTO1 inh: inactive; procasp3 activ: inactive
